This is a sample that favours compounds with a hit; in the whole collection about 1.8% have one here.
MBD2 inh = inhibitors of MBD2 binding to methylated DNA, primary screen, biochemical, TR-FRET, DNA-binding domain, human. Methyl-CpG-binding domain protein 2 (Homo sapiens), Q9UBB5. hit rate 0.31% among 370,000. inhibition, % at 4.4 µM. AID 686964, 2013. MBD2 binding to methylated oligonucleotide; in the data active = inhibition above about 13%
TDP2 absorb = human TDP2 enzyme inhibitors, primary screen, biochemical, epi absorbance, recombinant enzyme; T5PNP hydrolysis, p-nitrophenol absorbance 415 nm; inhibition, % at 12.8 µM; AID 720702, 2013; hit rate 0.34% among 370,000;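 active = inhibition above the mean of all tested compounds plus 3 SD, set per campaign, cut at about 25% in these data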;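 note: 0% = DMSO with enzyme and 100% = buffer with substrate but no TDP2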
Target sequence (O95551 whole entry, looked up): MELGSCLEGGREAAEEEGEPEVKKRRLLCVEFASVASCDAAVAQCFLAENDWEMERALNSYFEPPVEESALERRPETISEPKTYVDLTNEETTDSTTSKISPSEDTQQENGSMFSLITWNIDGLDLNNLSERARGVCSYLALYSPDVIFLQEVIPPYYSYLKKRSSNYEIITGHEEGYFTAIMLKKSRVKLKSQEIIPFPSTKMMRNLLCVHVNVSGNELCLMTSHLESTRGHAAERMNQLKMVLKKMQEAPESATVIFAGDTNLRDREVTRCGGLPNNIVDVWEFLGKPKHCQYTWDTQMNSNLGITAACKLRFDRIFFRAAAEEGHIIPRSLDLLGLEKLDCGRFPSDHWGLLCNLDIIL
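System: recombinant human TDP2 / Amount: 120 nM TDP2 per well / Also added: 5 mM T5PNP chromogenic substrate / Doses: 12.8 µM single point, 1% DMSO / Incubation: 2 h at 37 °C / Detection: p-Nitrophenol epi absorbance / Evaluation: % inhibition relative to enzyme-containing and enzyme-free wells / Repeats: singlicate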
CASP6 VEID inh = human caspase-6 inhibitors, primary screen, biochemical, VEID-R110 fluorescence, single point, set 2. P55212. purified caspase-6, Z-VEID-R110 cleavage fluorescence. inhibition, % at 12.5 µM. hit rate 0.53% among 350,000. AID 686996, 2013;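 active = mean inhibition across replicates at least about 35%, with every replicate also reaching that limit, limit read from the data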;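 note: 0% = median of neutral control wells and 100% = no fluorescence left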
Target sequence (P55212 24-179 limits assumed): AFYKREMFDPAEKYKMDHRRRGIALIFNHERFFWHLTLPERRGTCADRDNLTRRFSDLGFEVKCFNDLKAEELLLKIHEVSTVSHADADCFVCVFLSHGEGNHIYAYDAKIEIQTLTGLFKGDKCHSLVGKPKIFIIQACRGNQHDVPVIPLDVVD
Target sequence (P55212 194-293 limits assumed): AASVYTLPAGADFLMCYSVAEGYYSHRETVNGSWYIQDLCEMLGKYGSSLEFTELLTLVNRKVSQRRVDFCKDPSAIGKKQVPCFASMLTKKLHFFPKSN
UHRF1 MBD2 ctr = UHRF1 methylated DNA binding inhibitors, primary screen, counter-screen for MBD2 inhibitor project, biochemical, TR-FRET, human UHRF1, single concentration. UHRF1 binding to methylated oligo. inhibition, % at 4.4 µM. hit rate 0.75% among 370,000. AID 687016, 2013; in the data active = inhibition above about 21%;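 note: UHRF1 SRA domain binding a hemimethylated CpG hairpin DNA probe; 0% = median of test compound wells and 100% = reference inhibitor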
LEDGF integ inh = blockers of LEDGF/p75-dependent integrase strand transfer – biochemical, TR-FRET, high throughput, primary screen. HIV-1 integrase (with human LEDGF/p75). TR-FRET IN-LEDGF/p75 DNA integration, Eu/Cy5. inhibition, % at 3.7 µM. hit rate 0.64% among 370,000;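 active = inhibition above the screen-wide mean plus 3 SD, cut at about 13% in these data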;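 note: signal is the Cy5 over europium emission ratio at 671 and 618 nm; 0% = plate median of compound wells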
NSD2 inh = NSD2 histone methyltransferase inhibitors, primary screen, biochemical, AlphaScreen, single concentration, set 2 | NSD2 peptide methylation, 120 min | inhibition, % at 12.5 µM | hit rate 0.54% among 310,000 | Histone-lysine N-methyltransferase NSD2 (Homo sapiens), O96028; in the data active = inhibition above about 50%
IN multimer up = HIV-1 IN multimer formation enhancers, counter-screen for LEDGF/p75 integration inhibitor project, biochemical, TR-FRET; shares compounds with LEDGF integ inh; TR-FRET HIV-1 integrase multimerization; activation, % at 7.7 µM; hit rate 17% among 2,000; in the data active = activation above about 8.9%
TR-FRET interf = TR-FRET optical interference artefacts, confirmation, artefact control for LEDGF/p75-dependent integration inhibitor project, biochemical, HIV-1 IN multimerization | inhibition, % at 7.7 µM | 2,000 tested, under 10 active | AID 1053135, 2014 | TR-FRET optical interference counterscreen | shares compounds with LEDGF integ inh;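 active = inhibition above the mean over all tested compounds plus 3 SD, which no compound reached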;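 note: 0% = integrase with antibodies and DMSO and 100% = antibodies without integrase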
LEDGF integ conf = inhibitors of HIV-1 IN-LEDGF/p75 DNA integration, confirmation, biochemical, TR-FRET. shares compounds with LEDGF integ inh. TR-FRET LEDGF/p75-dependent HIV-1 integration. hit rate 36% among 2,000. inhibition, % at 3.7 µM. AID 1053136, 2014; in the data active = inhibition above about 14%
AlphaScreen art = AlphaScreen signal interference with preloaded methylated product, dose response, artefact control for NSD2 inhibitor project, biochemical, cherry-picked samples; shares compounds with NSD2 inh; AlphaScreen artifact counterscreen, preloaded methylated H4 peptide; AC35, µM (titrated, usually from 10 µM), inactives show at the top dose activity change, negative = signal loss; hit rate 9.4% among 1,500; call rule not given here
Active calls of the source: *.

What do the screens show for `COC(=O)[C@@H]1[C@@H](CO)[C@@H]2Cn3c(ccc(C4=CCCCC4)c3=O)[C@H]1N2CC1CCCC1`?
CASP6 VEID inh: -2

Results for CN1C(=O)NC(=O)[C@]2(Cc3ccccc3N3CCN(c4ccccc4)CC32)C1=O (some centres undefined) ?
MBD2 inh: 0; TDP2 absorb: 11; UHRF1 MBD2 ctr: 0; LEDGF integ inh: 40*; NSD2 inh: 5; IN multimer up: 0; TR-FRET interf: -1; LEDGF integ conf: 4

Results for COC(=O)[C@H]1[C@H](CO)[C@H]2Cn3c(cccc3=O)[C@@H]1N2C(=O)C1CC1 ?
CASP6 VEID inh: -1

What do the screens show for `CCc1ccccc1NC(=O)CNC1CCCCC1`?
MBD2 inh: 2; TDP2 absorb: 7; CASP6 VEID inh: -2; UHRF1 MBD2 ctr: 2; LEDGF integ inh: -3; NSD2 inh: 0

How did CN1CCC(O)(c2ccccc2)C2CCCC21 (centres undefined) do in these assays?
MBD2 inh: 0; TDP2 absorb: 9; CASP6 VEID inh: -6; UHRF1 MBD2 ctr: 8; LEDGF integ inh: 37*; NSD2 inh: -3; IN multimer up: -3; TR-FRET interf: 14; LEDGF integ conf: 2

What do the screens show for `CN(C)[C@@H]1C(=O)C(C(N)=O)=C(O)[C@@]2(O)C(=O)C3=C(O)c4c(O)cccc4[C@@](C)(O)C3C[C@@H]12` (some centres undefined)?
MBD2 inh: -2; TDP2 absorb: 6; CASP6 VEID inh: 55*; UHRF1 MBD2 ctr: 11; LEDGF integ inh: 18*; IN multimer up: 5; TR-FRET interf: -26; LEDGF integ conf: 3

Results for Clc1cccc(CNCCc2ccc3c(c2)OCO3)c1 ?
MBD2 inh: 2; TDP2 absorb: 11; UHRF1 MBD2 ctr: 0; LEDGF integ inh: 15*; NSD2 inh: 46; IN multimer up: 0; TR-FRET interf: 0; LEDGF integ conf: -2

Results for O=C(Cc1ccccn1)N1CCCCN2[C@H](CO)[C@H](c3ccc(-c4ccccc4F)cc3)[C@@H]2C1 ?
CASP6 VEID inh: -6

How did Cc1cc(/C=C2\C(=O)NC(=O)N(c3ccc(Cl)cc3)C2=O)c(C)n1-c1cccc(C(=O)O)c1 do in these assays?
MBD2 inh: 5; TDP2 absorb: 0; CASP6 VEID inh: 32; UHRF1 MBD2 ctr: 6; LEDGF integ inh: 10; NSD2 inh: 28

How did Cc1cc(/C=C2/C(=O)NC(=O)N(Cc3ccco3)C2=O)c(C)n1-c1ccccc1 do in these assays?
MBD2 inh: 7; TDP2 absorb: -10; UHRF1 MBD2 ctr: 45*; LEDGF integ inh: 53*; NSD2 inh: 10; IN multimer up: 1; TR-FRET interf: -4; LEDGF integ conf: 11

Results for CCC(=O)N1[C@@H]2c3ccc(C4=CCCC4)c(=O)n3C[C@H]1[C@H](CO)[C@H]2C(=O)OC ?
CASP6 VEID inh: 3

How did COC(=O)[C@H]1[C@H](CO)[C@H]2Cn3c(cccc3=O)[C@@H]1N2C(=O)C1CCC1 do in these assays?
CASP6 VEID inh: 1

What do the screens show for `COc1ccc(N2C(=O)NC(=O)/C(=C\c3ccc([N+](=O)[O-])s3)C2=O)cc1`?
MBD2 inh: 1; TDP2 absorb: -10; CASP6 VEID inh: 52*; UHRF1 MBD2 ctr: 5; LEDGF integ inh: 18*; NSD2 inh: 51*; IN multimer up: 1; TR-FRET interf: -3; LEDGF integ conf: 33*; AlphaScreen art: -2%

What do the screens show for `O=[N+]([O-])c1cccc(O)c1`?
MBD2 inh: 1; TDP2 absorb: 0; CASP6 VEID inh: -2; UHRF1 MBD2 ctr: -1; LEDGF integ inh: -4

Results for Cc1cc(/C=C2\C(=O)NC(=O)N(c3cccc(F)c3)C2=O)c(C)n1-c1cc(C(=O)O)cc(C(=O)O)c1 ?
MBD2 inh: 6; TDP2 absorb: 0; CASP6 VEID inh: 29; UHRF1 MBD2 ctr: 33*; LEDGF integ inh: 39*; NSD2 inh: 81*; IN multimer up: 5; TR-FRET interf: -27; LEDGF integ conf: 24*; AlphaScreen art: -9%

What do the screens show for `COC(=O)[C@@H]1[C@@H](CO)[C@@H]2Cn3c(ccc(-c4cccc(F)c4)c3=O)[C@H]1N2C(=O)CC1CC1`?
CASP6 VEID inh: -2

Results for CC(C)c1ccc(N2C(=O)NC(=O)/C(=C\C=C\c3ccco3)C2=O)cc1 ?
MBD2 inh: 3; TDP2 absorb: 8; CASP6 VEID inh: 30; UHRF1 MBD2 ctr: 24*; LEDGF integ inh: 23*; NSD2 inh: 94*; IN multimer up: 2; TR-FRET interf: -6; LEDGF integ conf: 31*; AlphaScreen art: -8%

What do the screens show for `COC(=O)[C@H]1[C@H](CO)[C@H]2Cn3c(ccc(-c4ccccc4)c3=O)[C@@H]1N2CC1CCOCC1`?
CASP6 VEID inh: -3

Results for CCCCn1nnnc1C(CCc1ccccc1)N1CCC(n2c(=O)[nH]c3ccccc32)CC1 (centres undefined) ?
MBD2 inh: 8; TDP2 absorb: 4; CASP6 VEID inh: 4; UHRF1 MBD2 ctr: 1; LEDGF integ inh: 20*; IN multimer up: 0; TR-FRET interf: 0; LEDGF integ conf: -3

Screens: PubChem BioAssay, several laboratories
